Consider 43 compounds from ChEMBL document CHEMBL1135812, “Carbonic anhydrase activators: design of high affinity isozymes I, II, and IV activators, incorporating tri-/tetrasubstituted-pyridinium-azole moieties” (2002).

Bounds are passed on as bounds.

In experiment [1] the target is Carbonic anhydrase 1 (Homo sapiens) (UniProt P00915). Briefly: Activation of human Carbonic anhydrase I, using histamine as standard.
Experiment [2] addresses T1, Carbonic anhydrase 4 (Bos taurus) (UniProt Q95323).
T1 sequence (whole entry): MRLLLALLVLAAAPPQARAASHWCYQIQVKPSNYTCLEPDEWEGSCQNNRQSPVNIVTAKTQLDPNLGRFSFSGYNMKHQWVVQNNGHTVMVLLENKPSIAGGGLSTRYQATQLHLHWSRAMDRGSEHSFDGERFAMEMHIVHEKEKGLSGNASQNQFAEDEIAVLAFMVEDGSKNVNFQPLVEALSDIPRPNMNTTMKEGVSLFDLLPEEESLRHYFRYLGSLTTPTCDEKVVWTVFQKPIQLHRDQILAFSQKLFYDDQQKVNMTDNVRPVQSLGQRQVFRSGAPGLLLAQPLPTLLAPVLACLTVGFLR
The experiment is described as follows: Bovine Carbonic anhydrase IV activity using histamine as standard. In short, it runs like this:
(§1)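 Esterase assay: initial rates of 4-nitrophenyl acetate hydrolysis read at 400 nm, pH 7.40, 25 °C, substrate 2×10^-2 to 1×10^-6 M. Enzymes were recombinant human CA I (25 nM) and CA II (7 nM) expressed in E. coli BL21(DE3), and CA IV (33 nM) isolated from bovine lung microsomes. Activator and enzyme were preincubated 15 min at room temperature. Non-enzymatic hydrolysis was subtracted. KA is the mean of at least three determinations.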

For experiment [3], the species on record is Homo sapiens. Briefly: Ex vivo carbonic anhydrase activation was measured after 60 min of incubation of lysed human erythrocyte. The arrangement: concentration or dose not given beside the values. In kind it is functional. In short, it runs like this: (§2)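 Washed fresh human erythrocytes (Tris pH 7.40, 5 mM) were lysed in distilled water, then the supernatant was incubated with 5 μM activator at 37 °C for 30 or 60 min. CA activity (hCA I + hCA II) was read by esterase assay with 4-nitrophenyl acetate. Activity without activator was set as 100%; values are mean of n = 3.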

Experiment [4] is filed under the species Homo sapiens. Briefly: Ex vivo carbonic anhydrase activation was measured after 30 min of incubation of lysed human erythrocyte. In kind it is functional. The arrangement: concentration or dose not given beside the values. In short, it runs like this: as §2
Experiment [5] addresses Carbonic anhydrase 2 (Homo sapiens) (UniProt P00918). The experiment is described as follows: […] of human Carbonic anhydrase II, using histamine as standard. In short, it runs like this:
as §1

Chain of Carbonic anhydrase 1 (Homo sapiens) (P00915 2-261 limits assumed): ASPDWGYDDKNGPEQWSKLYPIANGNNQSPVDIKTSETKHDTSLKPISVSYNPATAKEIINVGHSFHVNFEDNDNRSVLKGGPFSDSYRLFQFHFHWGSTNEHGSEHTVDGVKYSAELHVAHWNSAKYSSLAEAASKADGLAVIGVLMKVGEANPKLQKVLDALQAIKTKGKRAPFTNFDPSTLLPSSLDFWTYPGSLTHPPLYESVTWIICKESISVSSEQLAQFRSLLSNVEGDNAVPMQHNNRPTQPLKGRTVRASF

On to `CC(C)c1cc(-c2ccccc2)cc(C(C)C)[n+]1-c1nn[n-]n1`, for which the KA in experiment [1] came out at 0.05 µM; in experiment [2] it was 0.012 µM; in experiment [5], 1.15 µM. In addition, the CA activity is 212% in experiment [3] and 173% in experiment [4].

For `CC(C)c1cc(-c2ccccc2)cc(-c2ccccc2)[n+]1-c1ncc[nH]1`, the KA in experiment [1] stood at 1.54 µM; in experiment [2], 3.14 µM; in experiment [5], 107 µM.

For `c1ccc(-c2cc(-c3ccccc3)[n+](-c3cc[nH]n3)c(-c3ccccc3)c2)cc1`, the KA in experiment [1] was 32 µM; in experiment [2] it was more than 50 µM; in experiment [5] it was more than 150 µM.

Turning to `CC(C)c1cc(-c2ccccc2)cc(-c2ccccc2)[n+]1-c1cc[nH]n1`, the KA in experiment [1] turned out to be 2.5 µM; in experiment [2], 5.29 µM; in experiment [5] it was 130 µM.

Take `CC(C)c1cc(-c2ccccc2)cc(C(C)C)[n+]1-c1cc[nH]n1.[O-][Cl+3]([O-])([O-])[O-]`: the KA in experiment [1] was determined as 0.021 µM; in experiment [2], 0.008 µM; in experiment [5], 0.155 µM. Further, the results for the CA activity in experiment [3] and in experiment [4] were 234% and 189%, respectively.

As to `CCc1cc(-c2ccccc2)cc(-c2ccccc2)[n+]1-c1ncc[nH]1`, the KA in experiment [1] was 1.05 µM; in experiment [2], 2.56 µM; in experiment [5], 84 µM.

With `CCCc1cc(-c2ccccc2)cc(-c2ccccc2)[n+]1-c1nn[n-]n1`, the KA is 4.21 µM in experiment [1], 15.5 µM in experiment [2] and more than 150 µM in experiment [5].

In the case of `CCCc1cc(-c2ccccc2)cc(CCC)[n+]1-c1ncc[nH]1`, the KA is 0.247 µM in experiment [1], 0.62 µM in experiment [2] and 48 µM in experiment [5].

For the compound `CCCCc1cc(-c2ccccc2)cc(-c2ccccc2)[n+]1-c1ncc[nH]1`, the KA in experiment [1] was 2.4 µM; in experiment [2], 9.55 µM; in experiment [5], 130 µM.

Regarding `Cc1cc(C)[n+](-c2cc[nH]n2)c(C)c1C`, the KA amounted to 0.049 µM in experiment [1], 0.038 µM in experiment [2] and 0.457 µM in experiment [5].

With `CCCCc1cc(-c2ccccc2)cc(CCCC)[n+]1-c1nn[n-]n1`, the results for the KA in experiment [1], in experiment [2] and in experiment [5] were 1.8 µM, 6.8 µM and 145 µM, respectively.

Take `CCCCc1cc(-c2ccccc2)cc(CCCC)[n+]1-c1ncc[nH]1`: the KA came out at 0.651 µM in experiment [1], 1.89 µM in experiment [2] and 86 µM in experiment [5].

Consider `c1ccc(-c2cc(-c3ccccc3)[n+](-c3ncc[nH]3)c(-c3ccccc3)c2)cc1`, for which the KA was 15 µM in experiment [1], more than 50 µM in experiment [2] and more than 150 µM in experiment [5].

For `CCCCc1cc(-c2ccccc2)cc(-c2ccccc2)[n+]1-c1nn[n-]n1`, the KA in experiment [1] was 10.5 µM; in experiment [2], more than 50 µM; in experiment [5], more than 150 µM.

As for `CCc1cc(-c2ccccc2)cc(-c2ccccc2)[n+]1-c1nn[n-]n1`, the figures for the KA in experiment [1], in experiment [2] and in experiment [5] were 3.05 µM, 12.5 µM and 140 µM, respectively.

As to `CC(C)c1cc(-c2ccccc2)cc(C(C)C)[n+]1-c1ncc[nH]1.[O-][Cl+3]([O-])([O-])[O-]`, the KA turned out to be 0.012 µM in experiment [1], 0.006 µM in experiment [2] and 0.095 µM in experiment [5]. For the same compound, the CA activity is 298% in experiment [3] and 256% in experiment [4].

For `CCc1cc(-c2ccccc2)cc(CC)[n+]1-c1cc[nH]n1`, the KA in experiment [1] stood at 0.027 µM; in experiment [2] it was 0.015 µM; in experiment [5] it was 0.306 µM.

On to `Cc1cc(C)[n+](-c2cc[nH]n2)c(C)c1`, for which the KA in experiment [1] worked out at 0.052 µM; in experiment [2], 0.045 µM; in experiment [5], 0.48 µM.

Take `CCc1cc(-c2ccccc2)cc(CC)[n+]1-c1nn[n-]n1`: the KA worked out at 0.064 µM in experiment [1], 0.055 µM in experiment [2] and 1.23 µM in experiment [5].

As to `Cc1c2cc(c(C)[n+]1C1=NCC=N1)CCCCCCCCC2`, the KA in experiment [1] was determined as 0.022 µM; in experiment [2] it was 0.02 µM; in experiment [5], 0.305 µM.

As for `CCCc1cc(-c2ccccc2)cc(CCC)[n+]1-c1nn[n-]n1`, the KA in experiment [1] was 2.12 µM; in experiment [2] it was 1.55 µM; in experiment [5], 136 µM.

With `c1ccc(-c2cc(-c3ccccc3)[n+](-c3nn[n-]n3)c(-c3ccccc3)c2)cc1`, the KA is 41 µM in experiment [1], more than 50 µM in experiment [2] and more than 150 µM in experiment [5].

Regarding `CCc1cc(-c2ccccc2)cc(-c2ccccc2)[n+]1-c1cc[nH]n1`, the KA in experiment [1] was determined as 2.34 µM; in experiment [2] it was 3.41 µM; in experiment [5] it was 118 µM.

Take `Cc1cc(C(C)C)[n+](-c2cc[nH]n2)c(C(C)C)c1`: the KA in experiment [1] is 0.038 µM; in experiment [2], 0.016 µM; in experiment [5], 0.264 µM.

Take `CCCc1cc(-c2ccccc2)cc(-c2ccccc2)[n+]1-c1ncc[nH]1`: the KA in experiment [1] is 1.9 µM; in experiment [2], 5.76 µM; in experiment [5] it was 130 µM.

Consider `Cc1cc(C(C)C)[n+](-c2ncc[nH]2)c(C(C)C)c1`, for which the KA in experiment [1] was 0.024 µM; in experiment [2], 0.008 µM; in experiment [5] it was 0.13 µM.

Take `Cc1cc(-c2ccccc2)cc(C)[n+]1-c1nn[n-]n1`: the values for the KA in experiment [1], in experiment [2] and in experiment [5] were 0.076 µM, 0.063 µM and 1.39 µM, respectively.

Regarding `Cc1cc(C)[n+](-c2ncc[nH]2)c(C)c1`, the KA in experiment [1] turned out to be 0.036 µM; in experiment [2] it was 0.021 µM; in experiment [5] it was 0.347 µM.

For the compound `Cc1cc(-c2ccccc2)cc(C)[n+]1-c1cc[nH]n1`, the KA in experiment [1] stood at 0.035 µM; in experiment [2], 0.017 µM; in experiment [5] it was 0.359 µM.

Turning to `CCCCc1cc(-c2ccccc2)cc(-c2ccccc2)[n+]1-c1cc[nH]n1`, the KA in experiment [1] was 5.64 µM; in experiment [2], more than 50 µM; in experiment [5], more than 150 µM.

As to `Cc1cc(-c2ccccc2)cc(-c2ccccc2)[n+]1-c1ncc[nH]1`, the figures for the KA in experiment [1], in experiment [2] and in experiment [5] were 0.303 µM, 1.24 µM and 62 µM, respectively.

Turning to `CCc1cc(-c2ccccc2)cc(CC)[n+]1-c1ncc[nH]1`, the results for the KA in experiment [1], in experiment [2] and in experiment [5] were 0.018 µM, 0.009 µM and 0.144 µM, respectively.

Turning to `Cc1cc(C)[n+](-c2cc[nH]n2)c(-c2ccccc2)c1`, the KA in experiment [1] amounted to 0.875 µM; in experiment [2] it was 1.68 µM; in experiment [5], 83 µM.

As for `Cc1c2cc(c(C)[n+]1-c1cc[nH]n1)CCCCCCCCC2`, the KA in experiment [1] came to 0.037 µM; in experiment [2], 0.033 µM; in experiment [5], 0.412 µM.

`Cc1cc(C)[n+](-c2ncc[nH]2)c(-c2ccccc2)c1`: the values for the KA in experiment [1], in experiment [2] and in experiment [5] were 0.36 µM, 0.975 µM and 59 µM, respectively.

On to `CC(C)c1cc(-c2ccccc2)cc(-c2ccccc2)[n+]1-c1nn[n-]n1`, for which the KA came out at 2.87 µM in experiment [1], 10.1 µM in experiment [2] and 134 µM in experiment [5].

Take `Cc1cc(-c2ccccc2)cc(-c2ccccc2)[n+]1-c1nn[n-]n1`: the KA was 1.1 µM in experiment [1], 5.24 µM in experiment [2] and 108 µM in experiment [5].

In the case of `CCCc1cc(-c2ccccc2)cc(-c2ccccc2)[n+]1-c1cc[nH]n1`, the KA in experiment [1] was determined as 2.78 µM; in experiment [2], 8.23 µM; in experiment [5], 135 µM.

As to `NCCc1c[nH]cn1` [HISTAMINE], the results for the KA in experiment [1], in experiment [2] and in experiment [5] were 2.1 µM, 41 µM and 125 µM, respectively. Besides, the CA activity in experiment [3] is 130%; in experiment [4], 121%.

Take `CCCCc1cc(-c2ccccc2)cc(CCCC)[n+]1-c1cc[nH]n1`: the KA turned out to be 1.76 µM in experiment [1], 2.59 µM in experiment [2] and 140 µM in experiment [5].

Consider `Cc1cc(-c2ccccc2)cc(-c2ccccc2)[n+]1-c1cc[nH]n1`, for which the KA is 0.64 µM in experiment [1], 1.85 µM in experiment [2] and 96 µM in experiment [5].

For the compound `CCCc1cc(-c2ccccc2)cc(CCC)[n+]1-c1cc[nH]n1`, the KA in experiment [1] stood at 1.35 µM; in experiment [2], 1.2 µM; in experiment [5], 75 µM.

Take `Cc1cc(-c2ccccc2)cc(C)[n+]1-c1ncc[nH]1.[O-][Cl+3]([O-])([O-])[O-]`: the figures for the KA in experiment [1], in experiment [2] and in experiment [5] were 0.021 µM, 0.013 µM and 0.153 µM, respectively. Also, the CA activity in experiment [3] was determined as 233%; in experiment [4] it was 192%.
